# Test results as given in article PMC7689895 (ACS Omega, 2020).
# Assays:
# [1] = test system: herpes simplex virus type 1 (HSV-1); experiment: Plaque assay for antiviral activity, Vero cells; type: cell-based; details: for IC50: Human alphaherpesvirus 1, Vero; for mean % of reduction, herpes simplex virus type-1: nontoxic dose, viral titers 1 × 10^5, 1 × 10^6, 1 × 10^7
# Cytotoxicity test [2] = type: cell-based; details: African green monkey, uninfected Vero cells
# Outline: (§1)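 Stocks of 50 mg/mL in DMSO, with antibiotic–antimycotic added, were diluted twofold in DMEM. Cells at 2 × 10⁵ cells/mL were grown 24 h at 37 °C under 5% CO₂ to confluence, then exposed 72 h. Morphology was scored daily by inverted microscopy. Viable cells were counted by 0.4% trypan blue exclusion after trypsinisation. CC50 halves OD492 of treated versus untreated uninfected cells. Triplicates.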
# USP7 enzyme = USP7 enzyme (Homo sapiens, UniProt Q93009); experiment: USP7 Inhibitor Screening Assay Kit; type: biochemical; details: for inhibition at 0.1 µg/mL / inhibition at 1 µg/mL / inhibition at 10 µg/mL / inhibition at 100 µg/mL: read-out: inhibition percentage against USP7
# Outline: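 Human recombinant USP7 from a commercial kit was stabilised with DTT and used at 0.4 ng/µL. Ub-AMC substrate was diluted 400-fold in 1× assay buffer, test compound or inhibitor buffer was added, and the enzyme started the reaction. After 30 min at room temperature with rotation, fluorescence was read at 360 nm excitation and 460 nm emission, minus blank.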
# coxsackievirus B4 (CBV4) = experiment: Plaque assay for antiviral activity, BGM cells; type: cell-based; details: for SI: CC50/IC50 ratio; for mean % of reduction, coxsackievirus B4: nontoxic dose, viral titers 1 × 10^5, 1 × 10^6, 1 × 10^7
# Outline: (§2)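 Nontoxic dilutions were mixed 1:1 (100 µL each) with virus (10⁵–10⁷) for 0.5 h at 37 °C. Tenfold dilutions were plated on Hep-2 (HAdV7), FRHK-4 (HAV HM175) or BGM (CBV4), adsorbed 1 h at 37 °C under 5% CO₂, and overlaid with 2× DMEM plus 1% agarose. Plaques were fixed with formalin, stained with crystal violet and counted as pfu/mL. IC50 is the half-maximal plaque reduction; SI = CC50/IC50. Triplicates.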
# [3] = test system: adenovirus type 7 (HAdV7); experiment: Plaque assay for antiviral activity, Hep-2 cells; type: cell-based; details: for mean % of reduction, adenovirus type 7: nontoxic dose, viral titers 1 × 10^5, 1 × 10^6, 1 × 10^7
# Outline: as §2
# Hep-2 = experiment: Cytotoxicity test; type: cell-based; details: Hep-2 cell line
# Outline: as §1
# Huh 7.5 = experiment: Cytotoxicity test; type: cell-based; details: Huh 7.5 cell line
# Outline: as §1
# Vero = experiment: Cytotoxicity test; type: cell-based; details: Vero cell line
# Outline: as §1
# FRHK-4 = experiment: Cytotoxicity test; type: cell-based; details: FRHK-4 cell line
# Outline: as §1
# BGM = experiment: Cytotoxicity test; type: cell-based; details: for nontoxic dose: BGM cell line
# Outline: as §1
# HCVcc genotype 4 = experiment: Antiviral bioassay against ED-43/SG-Feo; type: cell-based, hepatitis C virus genotype 4a; details: for mean % of reduction, HCVcc genotype 4: nontoxic dose, viral titers 1 × 10^5, 1 × 10^6, 1 × 10^7
# [4] = test system: hepatitis A virus (HAV) HM175; experiment: Plaque assay for antiviral activity, FRHK-4 cells; type: cell-based; details: for mean % of reduction, hepatitis A virus HM175: nontoxic dose, viral titers 1 × 10^5, 1 × 10^6, 1 × 10^7
# Outline: as §2
# Cytotoxicity test [5] = type: cell-based; details: human, uninfected Hep-2 cells
# Outline: as §1
# Cytotoxicity test [6] = type: cell-based; details: human, uninfected Huh 7.5 cells
# Outline: as §1
# Cytotoxicity test [7] = type: cell-based; details: rhesus monkey, uninfected FRHK-4 cells
# Outline: as §1
# Cytotoxicity test [8] = type: cell-based; details: African green monkey, uninfected BGM cells
# Outline: as §1
# Sequence of USP7 enzyme (Q93009 whole entry): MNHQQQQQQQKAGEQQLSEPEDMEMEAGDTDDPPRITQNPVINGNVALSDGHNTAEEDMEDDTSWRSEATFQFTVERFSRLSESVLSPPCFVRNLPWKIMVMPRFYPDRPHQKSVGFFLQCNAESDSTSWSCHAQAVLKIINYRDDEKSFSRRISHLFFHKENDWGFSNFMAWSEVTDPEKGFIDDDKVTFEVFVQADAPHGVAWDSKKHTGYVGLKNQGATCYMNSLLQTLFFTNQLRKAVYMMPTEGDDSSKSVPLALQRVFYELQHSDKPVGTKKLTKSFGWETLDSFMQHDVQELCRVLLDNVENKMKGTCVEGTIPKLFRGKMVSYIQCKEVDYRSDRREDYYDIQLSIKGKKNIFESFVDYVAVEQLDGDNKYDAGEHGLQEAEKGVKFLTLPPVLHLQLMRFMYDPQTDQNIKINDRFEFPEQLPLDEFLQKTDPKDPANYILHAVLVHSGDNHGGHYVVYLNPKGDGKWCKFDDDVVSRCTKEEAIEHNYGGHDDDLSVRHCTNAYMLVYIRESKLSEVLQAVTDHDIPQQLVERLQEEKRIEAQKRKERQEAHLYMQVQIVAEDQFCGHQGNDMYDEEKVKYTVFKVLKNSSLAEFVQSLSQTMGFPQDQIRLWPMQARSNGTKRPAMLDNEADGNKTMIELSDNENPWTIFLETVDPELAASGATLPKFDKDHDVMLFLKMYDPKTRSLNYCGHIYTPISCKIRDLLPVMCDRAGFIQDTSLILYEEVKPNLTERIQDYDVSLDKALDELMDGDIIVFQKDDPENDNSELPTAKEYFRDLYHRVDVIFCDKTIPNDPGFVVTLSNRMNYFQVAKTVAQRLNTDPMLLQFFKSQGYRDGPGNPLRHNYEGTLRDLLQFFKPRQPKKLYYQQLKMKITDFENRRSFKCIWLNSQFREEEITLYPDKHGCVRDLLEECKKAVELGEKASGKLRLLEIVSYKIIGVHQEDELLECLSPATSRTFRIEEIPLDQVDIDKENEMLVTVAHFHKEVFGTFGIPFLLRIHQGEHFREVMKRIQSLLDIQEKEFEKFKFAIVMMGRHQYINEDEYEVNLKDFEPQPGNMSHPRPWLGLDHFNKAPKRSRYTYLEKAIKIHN
Compound,"mean % of reduction, herpes simplex virus type-1 [1]","mean % of reduction, adenovirus type 7 [3]",nontoxic dose (Hep-2),nontoxic dose (Huh 7.5),nontoxic dose (Vero),nontoxic dose (FRHK-4),nontoxic dose (BGM),"mean % of reduction, HCVcc genotype 4 (HCVcc genotype 4)","mean % of reduction, hepatitis A virus HM175 [4]","mean % of reduction, coxsackievirus B4 (coxsackievirus B4 (CBV4))",further results
"Nc1nc2c(ncn2COCCO)c(=O)[nH]1 [acyclovir, reference compound]",–,–,–,–,–,–,–,–,–,–,IC50 [1]: 0.7 µg/mL; CC50 (Cytotoxicity test [2]): 2.8 µg/mL; IC50 (USP7 enzyme): 11 µM; inhibition at 0.1 µg/mL (USP7 enzyme): 18.7%; inhibition at 1 µg/mL (USP7 enzyme): 35%; inhibition at 10 µg/mL (USP7 enzyme): 71.7%; inhibition at 100 µg/mL (USP7 enzyme): 84.5%
O=c1c(-c2nc3ccccc3s2)cc2c(n1NS(=O)(=O)c1ccccc1)CCCC2 [compound 7a],40.0%,10.0%,110 µg/mL,100 µg/mL,110 µg/mL,110 µg/mL,110 µg/mL,30.0%,30.0%,–,"SI (coxsackievirus B4 (CBV4); Coxsackievirus B4): 2.95; IC50 (coxsackievirus B4 (CBV4); Coxsackievirus B4): 88 µg/mL; CC50 (BGM; uninfected host cells, section Coxsackievirus B4): 260 µg/mL"
O=c1c(-c2nc3ccccc3s2)cc2c(n1NS(=O)(=O)c1ccc(Cl)cc1)CCCC2 [compound 7b],- ^a,–,130 µg/mL,130 µg/mL,130 µg/mL,130 µg/mL,130 µg/mL,–,–,–,–
"N#Cc1cc(-c2nc3ccccc3s2)c(=O)n(NS(=O)(=O)c2ccccc2)c1N [compound 13a, N-(6-Amino-3-(benzo[d]thiazole-2-yl)-5-cyano-2-oxopyridine-1(2H)-yl)benzensulfonamide]",–,50%,110 µg/mL,100 µg/mL,110 µg/mL,110 µg/mL,100 µg/mL,56.7%,60%,–,"SI ([1]; CC50/IC50 ratio, Herpes Simplex Virus): 3.73; IC50 [1]: 75 µg/mL; SI (coxsackievirus B4 (CBV4); Coxsackievirus B4): 2.86; SI ([3]; CC50/IC50 ratio, Adenovirus Type 7): 2.45; CC50 (Cytotoxicity test [5]): 270 µg/mL; CC50 (Cytotoxicity test [6]): 260 µg/mL; CC50 (Cytotoxicity test [2]): 280 µg/mL; CC50 (Cytotoxicity test [7]): 260 µg/mL; CC50 (Cytotoxicity test [8]): 240 µg/mL; IC50 (USP7 enzyme): 11.3 µM; inhibition at 0.1 µg/mL (USP7 enzyme): 11.8%; inhibition at 1 µg/mL (USP7 enzyme): 35.8%; inhibition at 10 µg/mL (USP7 enzyme): 54%; inhibition at 100 µg/mL (USP7 enzyme): 81.5%; SI (HCVcc genotype 4; CC50/IC50 ratio, HCVcc Genotype 4): 3.09; SI ([4]; CC50/IC50 ratio, Hepatitis A Virus HM175): 2.89; IC50 ([4]; Hepatovirus A, FRhK-4): 90 µg/mL"
"N#Cc1cc(-c2nc3ccccc3s2)c(=O)n(NS(=O)(=O)c2ccc(Cl)cc2)c1N [compound 13b, N-(6-Amino-3-(benzo[d]thiazole-2-yl)-5-cyano-2-oxopyridine-1(2H)-yl)-4-chlorobenzensulfonamide]",26.7%,16.7%,100 µg/mL,100 µg/mL,100 µg/mL,100 µg/mL,100 µg/mL,26.7%,26.7%,30.0%,–
"Cc1ccc(S(=O)(=O)Nn2c(N)c(C#N)cc(-c3nc4ccccc4s3)c2=O)cc1 [compound 13c, N-(6-Amino-3-(benzo[d]thiazole-2-yl)-5-cyano-2-oxopyridine-1(2H)-yl)-4-methylbenzensulfonamide]",10.0%,3.3%,110 µg/mL,100 µg/mL,110 µg/mL,110 µg/mL,110 µg/mL,10.0%,6.7%,10.0%,–
"CCOC(=O)c1cc(-c2nc3ccccc3s2)c(=O)n(NS(=O)(=O)c2ccc(C)cc2)c1N [compound 13f, Ethyl-2-amino-5-(benzo[d]thiazole-2-yl)-1-(4-methylphenylsulfonamido)-6-Oxo-1,6-dihydropyridine-3-carboxylate]",23.3%,16.7%,140 µg/mL,140 µg/mL,140 µg/mL,140 µg/mL,130 µg/mL,20.0%,20.0%,20.0%,–
